Screens (PubChem BioAssay)
Hits are enriched below; roughly 4.6% of the tested compounds scored in any of these assays.
DSG3 Ab inh – inhibitors of pemphigus antibody binding to human desmoglein-3; 0.48% of 310,000 active; DSG3-coupled beads, scFv-anti-DSG3-GFP binding, flow cytometry; stronger effect = lower value; AID 588358; binding (percent of control), % at 10 µM;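 active = binding more than 3 SD below its plate's average and above zero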;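 note: hits lower antibody fragment binding to DSG3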
PolyA inh – inhibitors of polyadenylation in S. cerevisiae; S. cerevisiae SKY197-pL101 polyadenylation reporter, beta-gal luminescence; efflux-impaired pdr1/pdr3 knockout yeast; score 100 = 6 SD above DMSO; activity score, % at 12 µM; 0.02% of 300,000 active; AID 1875;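 active = lowest replicate activity score at least 50, where 100 means six control SD above control mean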;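 note: yeast exposed to compound for 9 h at 30 °C; higher score means more reporter readthrough which indicates perturbed polyadenylation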
Arr AP2 block – human beta-arrestin and AP2 interaction inhibition | AID 504490 | inhibition, % at 10 µM | 0.31% of 340,000 active | FITC-arrestin peptide / GST-AP2 beads, flow cytometry; AP2 beta2 appendage carries R879A mutation;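 active = inhibition above a set limit, near 3 SD of compounds lacking own fluorescence, cut at about 54% in these data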;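 note: plate controls were DMSO wells for no effect and 5 µM unlabelled arrestin peptide for full effect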
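Material – GST-tagged AP2 beta2-adaptin appendage (R879A) on 4 µm glutathione beads · Probe or stimulus – fluorescein-tagged arrestin peptide at 50 nM final · Timing – 12 min plus 1 h, RT · Detection – bead flow cytometry, FITC channel · Read-out basis – inhibition as reduced fluorescein signal on beads, percent · Medium – PBS plus Tween 20 (0.05%) and BSA (0.1%)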
ALR H2O2 inh – inhibitors of human sulfhydryl oxidase ALR; P55789; purified ALR, DTT oxidation, H2O2 HRP-luminol luminescence; inhibition, % (no concentration beside the values); 3.8% of 290,000 active; AID 485317;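 active = mean replicate inhibition above about 79%, with every replicate also reaching it, limit read from the data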
Target sequence (P55789 whole entry, looked up): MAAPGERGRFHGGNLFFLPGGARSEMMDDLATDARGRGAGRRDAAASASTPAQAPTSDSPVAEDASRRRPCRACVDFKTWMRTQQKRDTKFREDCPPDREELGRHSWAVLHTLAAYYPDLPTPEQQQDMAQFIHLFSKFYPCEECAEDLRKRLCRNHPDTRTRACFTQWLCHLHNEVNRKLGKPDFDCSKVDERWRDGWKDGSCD
NALP1 inh – NALP1 inhibition; inhibition, % at 10 µM; 0.61% of 280,000 active; S. cerevisiae NALP1/ASC/caspase-1 growth, X-gal OD620, 72 h; in the data active = inhibition mostly above about 24%, no sharp cut-off; inactive = mostly below about 32%
NLRP3 yeast inh – blocks the NALP3 inflammasome reconstituted in yeast. Yeast reconstituted NLRP3/ASC/caspase-1, beta-gal luminescence, 24 h. inhibition, % at 10 µM. 0.39% of 330,000 active. AID 2825;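 active = inhibition of 50% or more; inactive = inhibition below 50%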;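 note: plate controls were induced DMSO wells for no effect and uninduced yeast grown without galactose for full effect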
Active calls of the source: *; x = no result given.

SMILES	DSG3 Ab inh	PolyA inh	Arr AP2 block	ALR H2O2 inh	NALP1 inh	NLRP3 yeast inh
O=C(O)c1cc(NCc2ccc3c(c2)OCO3)ccc1N1CCOCC1	96	-6	8	79*	1	-7
C#CCNC(=O)C1=C[C@@H](C(C)(C)C)C[C@@H](OCc2ccc(CO)cc2)O1	98	-8	23	1	30*	12
CCn1c2ccccc2c2cc(NC(=O)CSc3nnc(-c4cccc(OC)c4)n3N)ccc21	93	14	2	3	20	9
CCOC(=O)N1CCC(N2C(=O)c3ccccc3C2Nc2ccccc2)CC1 (configuration not stated)	101	-4	11	x	-3	8
CCOC(=O)N1CCN(C(=O)CSCc2nc(-c3ccccc3C)oc2C)CC1	100	-6	34	99*	-8	15
COc1ccc(NC(=S)NNC(=O)c2ccco2)c(OC)c1	106	-4	-4	77*	-1	18
CSCc1cc(N2CCOCC2)nc(SCc2ccc(Cl)c(Cl)c2)n1	98	-18	12	-12	13	31
CCN(CC)c1ccc(/C=N/NC(=O)CC(C)C)cc1	116	13	-14	99*	7	-3
COc1cc(/C=N\NC(=O)OC(C)(C)C)ccc1OC(=O)c1ccco1	x	-12	-1	20	23	0
COc1ccc(Cn2nnnc2CN2CCc3ccccc3C2)cc1	105	-2	-17	0	27*	14
CCNc1nc(NCC)n2c(SCC(=O)c3ccccc3F)nnc2n1	95	-13	5	94*	2	6
CN(C)c1ccc(C(=S)N2CCNCC2)cc1	121	2	-18	99*	18	-4
Cc1ccc(-c2cnc(-c3ccccc3C(=O)O)o2)cc1	113	12	0	1	-12	9
COc1cc(O)sc1C=Nc1ccc(Cl)cc1	83	-1	0	95*	7	1
CCC(=O)NNC(=S)NC(=O)c1ccc(C)cc1	101	-20	6	99*	6	31
COc1cc2c(cc1CNC[C@H]1O[C@@H](n3cnc4c(N)ncnc43)[C@H](O)[C@@H]1O)OCO2	92	x	22	x	x	-10
Cc1cc(C)c(S(C)(=O)=O)c(Oc2ccc(C(C)(C)C)cc2)n1	105	0	-22	x	30*	16
O=C1c2c(O)cc(O)cc2O[C@@]12c1c(cc(O)c3c1O[C@H](c1ccc(O)cc1)[C@@H](O)C3)O[C@@H]2c1ccc(O)cc1	105	-14	-1	99*	18	17
CC(=O)SCC(=O)N=c1sc2cc(F)ccc2n1C	95	-11	18	99*	17	-2
COc1ccc(/C=N/NC(=O)c2cccc(OC(F)(F)C(F)F)c2)cc1O	98	12	-14	96*	11	11
COc1ccc(NC2c3ccccc3C(=O)N2c2cccnc2)cc1Cl (configuration not stated)	93	-4	-6	83*	35	7
CC1=CC(=C(C#N)C#N)C=C(C)N1CCN1CCN(C(=O)Nc2ccc(Cl)c(Cl)c2)CC1	116	2	22	-6	37	-15
Cc1onc(-c2ccccc2)c1-c1n[nH]c(=S)n1-c1ccc(C(=O)O)cc1	105	9	2	89*	0	0
O=C1c2cccc3cccc(c23)C(=O)N1CCCc1n[nH]c(=S)n1-c1ccccc1	106	-7	22	92*	-14	11
Cc1cccc(C(=O)Nc2cccc(C(=O)N3CCOCC3)c2)c1	102	-1	1	-6	1	5
SMILES	DSG3 Ab inh	PolyA inh	Arr AP2 block	ALR H2O2 inh	NALP1 inh	NLRP3 yeast inh
O=C(CCCCC(=O)Nc1ccccc1)Nc1ccccc1	104	14	17	x	16	11
COc1ccc(NC(=O)CCSCCC(=O)Nc2ccc(OC)cc2OC)c(OC)c1	x	15	3	97*	20	22
OCCn1c(-c2ccc3c(c2)OCO3)csc1=Nc1ccccc1	x	9	5	x	x	11
CN(C)NC(=O)c1ccsc1NC(=O)c1ccc(S(=O)(=O)N2CCCC2)cc1	101	-7	8	87*	x	3
O=C(CCc1ccccc1)NNC(=S)NC(=O)c1ccc(Cl)cc1	x	-32	x	99*	-5	22
Cc1ccc(C(=O)NCC(=O)OCc2nc3ccsc3c(=O)[nH]2)cc1C	96	x	x	x	x	x
O=C(CN1CCN(S(=O)(=O)c2ccc(F)c(Cl)c2)CC1)N1CCNC1=O	94	x	6	-1	x	-9
CCN(CC)C(=O)c1[nH]cnc1C(=O)NCc1ccccc1	98	x	23	2	x	5
Cc1ccc(Nc2c(-c3ccco3)nc3ccccn23)cc1	126	-3	-6	99*	25	3
Cc1nc(NS(=O)(=O)c2ccccc2)sc1NC(=O)Nc1ccccc1	28*	-2	33	99*	1	-10
COc1ccc(C)cc1NCc1cccc(OC)c1OC	95	-4	-8	57	33	20
Cc1cc(C(=O)Nc2cccc(S(=O)(=O)N3CCCC3)c2)c2ccccc2n1	109	x	3	x	x	3
N#C/C(C(=O)c1ccccc1)=C1/SC=C(N)N1c1ccccc1	x	x	x	x	7	x
O=C(CSc1cnc2ccccc2n1)c1ccc(F)cc1	89	-20	-12	97*	29	19
O=[N+]([O-])c1cc2oc3c(c2c(C=NCc2ccccc2)c1O)CCCC3	91	-37	5	-4	62	11
O=S(=O)(c1ccc(Cl)s1)N1CCCc2cccc(O)c21	x	-31	-9	99*	-5	39
COc1ccc(-n2ccnc(SCC(=O)NCc3ccc(C)cc3)c2=O)cc1Cl	94	12	-3	98*	x	9
Cc1nc(C(F)(F)F)c(C(=O)O)cc1-c1nc(-c2ccccc2)cs1	97	7	1	95*	28	10
CC(C)C(=O)NC(C)C(c1cccs1)N1CCN(c2ccccc2)CC1 (configuration not stated)	116	13	4	15	18	2
CC(C)(C)c1ccc(Oc2ccc(NC(=O)c3ccccc3C(=O)O)cn2)cc1	112	-8	8	93*	-4	33
CCc1nnc(NC(=O)CSc2nc3[nH]c(=O)cc(O)c3s2)s1	x	x	4	99*	x	16
N#C/C(=C\c1cc2ccccc2nc1N1CCOCC1)C(=O)Nc1ccc(N2CCOCC2)cc1	116	-14	10	-3	33	8
Cc1ccc(S(=O)ONc2cccc(NOS(=O)c3ccc(C)cc3)c2)cc1 (configuration not stated)	97	x	x	x	x	x
CCN(CC)c1ccc(/C=N/n2nnnc2N)c(O)c1	110	10	9	25	13	3
